Reference: ChEMBL document CHEMBL1150790, “Biochemical characterization of PER-2 and genetic environment of blaPER-2” (Antimicrob Agents Chemother, 2007)
Values after ≈ are worked out from the molar mass of the structure shown.

Legend:
Escherichia coli [1] = experiment: Antimicrobial activity against Escherichia coli CAG12177 by agar dilution method; assay type: functional
In short: (§1)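 MICs were determined by agar dilution following CLSI guidelines, with inoculum applied by a Steers multipoint inoculator.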

Escherichia coli [2] = experiment: Antimicrobial activity against Escherichia coli 33587-TC9 by agar dilution method; assay type: functional; in short: as §1
Citrobacter freundii = experiment: Antimicrobial activity against Citrobacter freundii 33587 isolate by agar dilution method; assay type: functional; in short: as §1
[3] = target: T1, PER-2 beta-lactamase (Citrobacter freundii) (UniProt A2RP81); experiment: Ratio of Kcat to Km of Citrobacter freundii PER2 beta lactamase relative to cephalothin
T1 sequence (whole entry): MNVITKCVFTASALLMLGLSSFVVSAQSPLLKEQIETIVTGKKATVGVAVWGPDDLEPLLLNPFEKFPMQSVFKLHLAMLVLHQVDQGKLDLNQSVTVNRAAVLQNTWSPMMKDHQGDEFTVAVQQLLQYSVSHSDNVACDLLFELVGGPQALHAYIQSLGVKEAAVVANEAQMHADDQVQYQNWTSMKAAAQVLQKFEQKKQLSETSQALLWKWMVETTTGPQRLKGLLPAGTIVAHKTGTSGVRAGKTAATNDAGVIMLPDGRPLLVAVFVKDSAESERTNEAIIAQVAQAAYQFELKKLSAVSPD
In short: (§2)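 Purified recombinant PER-2 (E. coli BL21(DE3) expression, Q-Sepharose purification) was assayed spectrophotometrically at 30°C in 500 μl. kcat and Km came from initial steady-state rates.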

PER-2 beta-lactamase = target: T2, PER-2 beta-lactamase (Citrobacter freundii, UniProt A2RP81); experiment: Inhibition of Citrobacter freundii PER2 beta lactamase
T2 sequence (A2RP81 whole entry): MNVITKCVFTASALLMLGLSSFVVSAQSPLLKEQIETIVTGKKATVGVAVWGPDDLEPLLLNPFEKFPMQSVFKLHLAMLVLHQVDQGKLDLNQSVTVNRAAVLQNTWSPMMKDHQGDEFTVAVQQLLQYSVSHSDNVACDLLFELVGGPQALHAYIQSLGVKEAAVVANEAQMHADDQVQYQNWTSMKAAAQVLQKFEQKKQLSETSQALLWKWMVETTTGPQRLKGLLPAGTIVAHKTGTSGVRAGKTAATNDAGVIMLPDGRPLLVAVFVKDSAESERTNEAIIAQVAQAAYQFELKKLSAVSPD
In short: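 Purified recombinant PER-2 was incubated with the drug plus 100 μM nitrocefin as reporter substrate in 500 μl at 30°C. Residual enzyme activity was read spectrophotometrically. Apparent Km values were derived as competitive inhibitor constants (Ki).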

[4] = substrate: CC1(C)S[C@@H]2[C@H](NC(=O)[C@H](N)c3ccccc3)C(=O)N2[C@H]1C(=O)O; experiment: (§3) Activity of Citrobacter freundii PER2 beta lactamase
[5] = substrate: CC(C)(O/N=C(\C(=O)N[C@@H]1C(=O)N2C(C(=O)[O-])=C(C[n+]3ccccc3)CS[C@H]12)c1csc(N)n1)C(=O)O; experiment: as §3
[6] = substrate: CC(=O)OCC1=C(C(=O)O)N2C(=O)[C@@H](NC(=O)Cc3cccs3)[C@H]2SC1; experiment: as §3
[7] = substrate: O=C(Cc1cccs1)N[C@@H]1C(=O)N2C(C(=O)O)=C(/C=C/c3ccc([N+](=O)[O-])cc3[N+](=O)[O-])CS[C@H]12; experiment: as §3
[8] = substrate: CO[C@@]1(NC(=O)Cc2cccs2)C(=O)N2C(C(=O)O)=C(COC(N)=O)CS[C@@H]21; experiment: as §3
[9] = substrate: CCN1CCN(C(=O)N[C@@H](C(=O)N[C@@H]2C(=O)N3C(C(=O)O)=C(CSc4nnnn4C)CS[C@H]23)c2ccc(O)cc2)C(=O)C1=O; experiment: as §3
[10] = substrate: CCN1CCN(C(=O)N[C@@H](C(=O)N[C@@H]2C(=O)N3[C@@H]2SC(C)(C)[C@@H]3C(=O)O)c2ccccc2)C(=O)C1=O; experiment: as §3
[11] = substrate: C[C@@H](O)[C@H]1C(=O)N2C(C(=O)O)=C(SCCNC=N)C[C@H]12; experiment: as §3
[12] = substrate: CO/N=C(\C(=O)N[C@@H]1C(=O)N2C(C(=O)[O-])=C(C[N+]3(C)CCCC3)CS[C@H]12)c1csc(N)n1; experiment: as §3
[13] = substrate: C[C@H]1[C@H](NC(=O)/C(=N\OC(C)(C)C(=O)O)c2csc(N)n2)C(=O)N1S(=O)(=O)O; experiment: as §3
[14] = substrate: CO/N=C(\C(=O)N[C@@H]1C(=O)N2C(C(=O)O)=C(COC(C)=O)CS[C@H]12)c1csc(N)n1; experiment: as §3
[15] = substrate: CC1(C)S[C@@H]2[C@H](NC(=O)Cc3ccccc3)C(=O)N2[C@H]1C(=O)O; experiment: as §3
[16] = substrate: CO/N=C(\C(=O)N[C@@H]1C(=O)N2C(C(=O)O)=C(COC(N)=O)CS[C@H]12)c1ccco1; experiment: as §3
[17] = substrate: CC1(C)S[C@@H]2[C@H](NC(=O)[C@H](N)c3ccccc3)C(=O)N2[C@H]1C(=O)O; experiment: (§4) Ratio of Kcat to Km of Citrobacter freundii PER2 beta lactamase; in short: as §2
[18] = substrate: CC(C)(O/N=C(\C(=O)N[C@@H]1C(=O)N2C(C(=O)[O-])=C(C[n+]3ccccc3)CS[C@H]12)c1csc(N)n1)C(=O)O; experiment: as §4; in short: as §2
[19] = substrate: CC(=O)OCC1=C(C(=O)O)N2C(=O)[C@@H](NC(=O)Cc3cccs3)[C@H]2SC1; experiment: as §4; in short: as §2
[20] = substrate: O=C(Cc1cccs1)N[C@@H]1C(=O)N2C(C(=O)O)=C(/C=C/c3ccc([N+](=O)[O-])cc3[N+](=O)[O-])CS[C@H]12; experiment: as §4; in short: as §2
[21] = substrate: CCN1CCN(C(=O)N[C@@H](C(=O)N[C@@H]2C(=O)N3C(C(=O)O)=C(CSc4nnnn4C)CS[C@H]23)c2ccc(O)cc2)C(=O)C1=O; experiment: as §4; in short: as §2
[22] = substrate: CCN1CCN(C(=O)N[C@@H](C(=O)N[C@@H]2C(=O)N3[C@@H]2SC(C)(C)[C@@H]3C(=O)O)c2ccccc2)C(=O)C1=O; experiment: as §4; in short: as §2
[23] = substrate: CO/N=C(\C(=O)N[C@@H]1C(=O)N2C(C(=O)[O-])=C(C[N+]3(C)CCCC3)CS[C@H]12)c1csc(N)n1; experiment: as §4; in short: as §2
[24] = substrate: C[C@H]1[C@H](NC(=O)/C(=N\OC(C)(C)C(=O)O)c2csc(N)n2)C(=O)N1S(=O)(=O)O; experiment: as §4; in short: as §2
[25] = substrate: CO/N=C(\C(=O)N[C@@H]1C(=O)N2C(C(=O)O)=C(COC(C)=O)CS[C@H]12)c1csc(N)n1; experiment: as §4; in short: as §2
[26] = substrate: CC1(C)S[C@@H]2[C@H](NC(=O)Cc3ccccc3)C(=O)N2[C@H]1C(=O)O; experiment: as §4; in short: as §2
[27] = substrate: CO/N=C(\C(=O)N[C@@H]1C(=O)N2C(C(=O)O)=C(COC(N)=O)CS[C@H]12)c1ccco1; experiment: as §4; in short: as §2

CN(C)[C@@H]1C(O)=C(C(N)=O)C(=O)[C@@]2(O)C(O)=C3C(=O)c4c(O)cccc4[C@@](C)(O)[C@H]3C[C@@H]12 [TETRACYCLINE]
MIC (Escherichia coli [1]): 32 µg/mL (≈ 72 µM) | MIC (Escherichia coli [2]): 32 µg/mL (≈ 72 µM) | MIC (Citrobacter freundii): 0.5 µg/mL (≈ 1.13 µM)

CO/N=C(\C(=O)N[C@@H]1C(=O)N2C(C(=O)O)=C(COC(C)=O)CS[C@H]12)c1csc(N)n1 [CEFOTAXIME]
MIC (Escherichia coli [1]): ≤ 0.063 µg/mL | MIC (Escherichia coli [2]): 64 µg/mL (≈ 141 µM) | Activity [3]: 113% | MIC (Citrobacter freundii): 64 µg/mL (≈ 141 µM)

CC1(C)S[C@@H]2[C@H](NC(=O)[C@H](N)c3ccccc3)C(=O)N2[C@H]1C(=O)O [AMPICILLIN]
MIC (Escherichia coli [1]): 0.25 µg/mL (≈ 0.715 µM) | MIC (Escherichia coli [2]): > 512 µg/mL | Activity [3]: 49% | MIC (Citrobacter freundii): > 512 µg/mL

CCn1cc(C(=O)O)c(=O)c2ccc(C)nc21 [NALIDIXIC ACID]
MIC (Escherichia coli [1]): > 128 µg/mL | MIC (Escherichia coli [2]): > 128 µg/mL | MIC (Citrobacter freundii): 2 µg/mL (≈ 8.61 µM)

CO/N=C(\C(=O)N[C@@H]1C(=O)N2C(C(=O)[O-])=C(C[N+]3(C)CCCC3)CS[C@H]12)c1csc(N)n1
MIC (Escherichia coli [1]): ≤ 0.063 µg/mL | MIC (Escherichia coli [2]): 8 µg/mL (≈ 16.6 µM) | Activity [3]: 3% | MIC (Citrobacter freundii): 16 µg/mL (≈ 33.3 µM)

CCN1CCN(C(=O)N[C@@H](C(=O)N[C@@H]2C(=O)N3C(C(=O)O)=C(CSc4nnnn4C)CS[C@H]23)c2ccc(O)cc2)C(=O)C1=O
Activity [3]: 15%

C[C@@H](O)[C@H]1C(=O)N2C(C(=O)O)=C(SCCNC=N)C[C@H]12 [IMIPENEM ANHYDROUS]
MIC (Escherichia coli [1]): ≤ 0.063 µg/mL | MIC (Escherichia coli [2]): 0.125 µg/mL (≈ 0.418 µM) | Ki (PER-2 beta-lactamase): 60 nM | MIC (Citrobacter freundii): 0.063 µg/mL (≈ 0.21 µM)

O=C(N[C@H](CO)[C@H](O)c1ccc([N+](=O)[O-])cc1)C(Cl)Cl [CHLORAMPHENICOL]
MIC (Escherichia coli [1]): 2 µg/mL (≈ 6.19 µM) | MIC (Escherichia coli [2]): > 32 µg/mL | MIC (Citrobacter freundii): > 32 µg/mL

B1: PER-2 beta-lactamase (Citrobacter freundii), A2RP81 (protein)
chain: MNVITKCVFTASALLMLGLSSFVVSAQSPLLKEQIETIVTGKKATVGVAVWGPDDLEPLLLNPFEKFPMQSVFKLHLAMLVLHQVDQGKLDLNQSVTVNRAAVLQNTWSPMMKDHQGDEFTVAVQQLLQYSVSHSDNVACDLLFELVGGPQALHAYIQSLGVKEAAVVANEAQMHADDQVQYQNWTSMKAAAQVLQKFEQKKQLSETSQALLWKWMVETTTGPQRLKGLLPAGTIVAHKTGTSGVRAGKTAATNDAGVIMLPDGRPLLVAVFVKDSAESERTNEAIIAQVAQAAYQFELKKLSAVSPD
Km [4]: 38 µM | kcat [4]: 12 s⁻¹ | Km [5]: 320 µM | kcat [5]: 140 s⁻¹ | Km [6]: 9 µM | kcat [6]: 6 s⁻¹ | Km [7]: 32 µM | kcat [7]: 48 s⁻¹ | kcat [8]: < 0.001 s⁻¹ | Km [9]: 5 µM | kcat [9]: 0.5 s⁻¹ | kcat [10]: 0.04 s⁻¹ | kcat [11]: < 0.001 s⁻¹ | Km [12]: 16 µM | kcat [12]: 0.39 s⁻¹ | kcat [13]: 0.23 s⁻¹ | Km [14]: 46 µM | kcat [14]: 34 s⁻¹ | Km [15]: 16 µM | kcat [15]: 2 s⁻¹ | Km [16]: 21 µM | kcat [16]: 6 s⁻¹ | kcat/Km [17]: 0.35 µM⁻¹ s⁻¹ | kcat/Km [18]: 0.43 µM⁻¹ s⁻¹ | kcat/Km [19]: 0.67 µM⁻¹ s⁻¹ | kcat/Km [20]: 1.5 µM⁻¹ s⁻¹ | kcat/Km [21]: 0.1 µM⁻¹ s⁻¹ | kcat/Km [22]: 0.2 µM⁻¹ s⁻¹ | kcat/Km [23]: 0.02 µM⁻¹ s⁻¹ | kcat/Km [24]: 0.12 µM⁻¹ s⁻¹ | kcat/Km [25]: 0.76 µM⁻¹ s⁻¹ | kcat/Km [26]: 0.12 µM⁻¹ s⁻¹ | kcat/Km [27]: 0.3 µM⁻¹ s⁻¹
